# Reference: ChEMBL document CHEMBL1681754, “Synthesis, structure, molecular docking, and structure-activity relationship analysis of enamines: 3-aryl-4-alkylaminofuran-2(5H)-ones as potential antibacterials” (Bioorg Med Chem, 2011)
# Key:
# Bacillus subtilis = test: Antimicrobial activity against Bacillus subtilis ATCC 6633 after 24 hrs by MTT assay; type: functional; conditions: ATCC 6633, 24 h
# In short: (§1)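 MTT colorimetric broth microdilution in LB medium. Compounds serially diluted in sterile medium (50% v/v DMSO in PBS). Inoculum approx. 10⁵ cfu/mL, 37 °C for 24 h. Then 50 µL PBS with 2 mg/mL MTT added per well, 4–5 h at room temperature. After a further 12 h at room temperature, OD read at 550 nm to give MIC₅₀.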
# Escherichia coli = test: Antimicrobial activity against Escherichia coli ATCC 35218 after 24 hrs by MTT assay; type: functional; conditions: ATCC 35218, 24 h; in short: as §1
# Candida albicans = test: Antimicrobial activity against Candida albicans ATCC 10231 after 48 hrs by MTT assay; type: functional; conditions: ATCC 10231, 48 h
# In short: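 Antifungal MTT colorimetric microdilution in RPMI-1640 medium. Compounds serially diluted in sterile medium (50% v/v DMSO in PBS). Inoculum approx. 10⁵ cfu/mL, plates at 27 °C for 48 h. Then PBS with 2 mg/mL MTT added, 4–5 h at room temperature. After a further 12 h, OD read at 550 nm to give MIC₅₀.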
# Staphylococcus aureus = test: Antimicrobial activity against Staphylococcus aureus ATCC 25923 after 24 hrs by MTT assay; type: functional; conditions: ATCC 25923, 24 h; in short: as §1
# [1] = Inhibition of Staphylococcus aureus tyrosyl-tRNA synthetase by aminoacylation assay
# In short: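 S. aureus TyrRS overexpressed in E. coli and purified (~98% by SDS–PAGE). Enzyme (0.2 nM) preincubated with a range of inhibitor concentrations for 10 min at room temperature, then prewarmed mix added at 37 °C. TCA-precipitated charged tRNA counted by scintillation; IC₅₀ is the concentration halving activity.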
# Streptococcus pneumoniae = test: Antimicrobial activity against Streptococcus pneumoniae R6 by broth microdilution method; type: functional
MIC50 (Bacillus subtilis) [µg/mL],MIC50 (Escherichia coli; read-out: MIC50) [µg/mL],MIC50 (Candida albicans) [µg/mL],MIC50 (Staphylococcus aureus) [µg/mL],IC50 [1] [µM],MIC50 (Escherichia coli) [µg/mL],MIC (Streptococcus pneumoniae) [µg/mL],SMILES
91.8,> 100,89.7,42.6,,,,O=C1OCC(N2CCOCC2)=C1c1ccc(Br)cc1
0.43,,,1,,,,NC[C@H]1O[C@H](O[C@H]2[C@H](O)[C@@H](O[C@H]3O[C@H](CO)[C@@H](O)[C@H](N)[C@H]3O)[C@H](N)C[C@@H]2N)[C@H](O)[C@@H](O)[C@@H]1O [KANAMYCIN]
9.5,79.4,5.2,0.42,0.12,,,O=C1OCC(NNc2ccc([N+](=O)[O-])cc2)=C1c1ccc(Br)cc1
24.7,> 100,3.5,9.7,3.3,,,O=C1OCC(NCCN2CCOCC2)=C1c1ccc(Br)cc1
> 100,> 100,> 100,> 100,,,,COc1ccc(C2=C(N3CCCC3)COC2=O)cc1OC
> 100,> 100,> 100,> 100,,,,COc1ccc(C2=C(NCc3ccccc3)COC2=O)cc1OC
> 100,> 100,> 100,61.4,,,,CN(C)C1=C(c2cccc(Br)c2)C(=O)OC1
> 100,> 100,> 100,87.2,,,,CCCNC1=C(c2ccc(Br)cc2)C(=O)OC1
> 100,> 100,9.08,> 100,,,,CCCCNC1=C(c2cccc(Cl)c2)C(=O)OC1
> 100,> 100,> 100,> 100,,,,COc1ccc(C2=C(N3CCNCC3)COC2=O)cc1OC
15.6,> 100,13.1,0.85,0.24,,,O=C1OCC(NNc2ccc([N+](=O)[O-])cc2)=C1c1ccccc1
> 100,> 100,> 100,88.4,,,,O=C1OCC(N2CCCC2)=C1c1ccc(Cl)cc1
78.5,> 100,77.4,54.7,,,,O=C1OCC(N2CCNCC2)=C1c1ccc(Br)cc1
50,> 100,49.8,37.1,,,,O=C1OCC(N2CCCC2)=C1c1ccc(Br)cc1
93.1,> 100,74.6,25.7,10.8,,,O=C1OCC(N2CCOCC2)=C1c1cccc(Cl)c1
> 100,> 100,> 100,> 100,,,,COc1ccc(C2=C(N3CCOCC3)COC2=O)cc1OC
> 100,> 100,> 100,65.2,,,,CN1CCN(C2=C(c3cccc(Cl)c3)C(=O)OC2)CC1

MIC50 (Bacillus subtilis) [µg/mL],MIC50 (Escherichia coli; read-out: MIC50) [µg/mL],MIC50 (Candida albicans) [µg/mL],MIC50 (Staphylococcus aureus) [µg/mL],IC50 [1] [µM],MIC50 (Escherichia coli) [µg/mL],MIC (Streptococcus pneumoniae) [µg/mL],SMILES
> 100,> 100,> 100,> 100,,,,COc1ccc(C2=C(NC3CCCCC3)COC2=O)cc1OC
> 100,> 100,> 100,> 100,,,,CCCCNC1=C(c2ccc(Br)cc2)C(=O)OC1
> 100,> 100,> 100,37.4,,,,O=C1OCC(N2CCNCC2)=C1c1cccc(Cl)c1
> 100,> 100,> 100,> 100,,,,CCCCNC1=C(c2ccc(OC)c(OC)c2)C(=O)OC1
> 100,> 100,> 100,68.3,,,,COc1ccc(C2=C(NCCN3CCOCC3)COC2=O)cc1OC
,,,,,2.5,,CC1(C)S[C@@H]2[C@H](NC(=O)Cc3ccccc3)C(=O)N2[C@H]1C(=O)O [PENICILLIN G]
> 100,> 100,> 100,52.4,,,,CCCNC1=C(c2cccc(Cl)c2)C(=O)OC1
,,,,0.003,,> 64,N[C@@H](Cc1ccc(O)cc1)C(=O)N[C@H](C(=O)O)[C@H]1[C@H](O)[C@](O)(CO)[C@@H](O)CN1O
86.7,> 100,62.8,27.8,14.5,,,O=C1OCC(NC2CCCCC2)=C1c1ccc(Br)cc1
27.9,> 100,21.3,3.2,0.86,,,O=C1OCC(NCCN2CCOCC2)=C1c1cccc(Cl)c1
> 100,> 100,> 100,> 100,,,,CN(C)C1=C(c2ccc(Br)cc2)C(=O)OC1
> 100,> 100,83.9,25.3,8.9,,,O=C1OCC(NCc2ccccc2)=C1c1cccc(Cl)c1
> 100,> 100,74.4,21.8,7.7,,,O=C1OCC(N2CCCCC2)=C1c1ccc(Br)cc1
> 100,> 100,> 100,57.6,,,,O=C1OCC(NCc2ccccc2)=C1c1ccc(Br)cc1
87.4,> 100,71.2,12.6,5.6,,,O=C1OCC(N2CCCC2)=C1c1cccc(Cl)c1
41.6,> 100,33.1,7.5,2.8,,,O=C1OCC(N2CCCCC2)=C1c1cccc(Cl)c1
> 100,> 100,> 100,> 100,,,,COc1ccc(C2=C(N3CCCCC3)COC2=O)cc1OC

SMILES,MIC50 (Bacillus subtilis) [µg/mL],MIC50 (Escherichia coli; read-out: MIC50) [µg/mL],MIC50 (Candida albicans) [µg/mL],MIC50 (Staphylococcus aureus) [µg/mL],IC50 [1] [µM],MIC50 (Escherichia coli) [µg/mL],MIC (Streptococcus pneumoniae) [µg/mL]
CC(=O)N1CCN(c2ccc(OCC3COC(Cn4ccnc4)(c4ccc(Cl)cc4Cl)O3)cc2)CC1 (stereo not given) [KETOCONAZOLE],,,4.4,,,,
